In brackets after ≈: the same amount, converted by molar mass.
Assays:
[1] = tested on: Hepatitis C virus; assay: microbe, parasite or virus in culture; type: functional, organism-based, Hepacivirus hominis; details: JFH-1, Huh-7.5.1, 48 h
[2] = Cytotoxicity against human Huh7.5.1 cells assessed as ATP level by luminescence analysis; details: huh-7
[3] = tested on: HepG2; assay: Cytotoxicity against human HepG2 cells assessed as ATP level by luminescence analysis
[4] = tested on: Hepatitis C virus; assay: microbe, parasite or virus in culture; type: functional, Hepacivirus hominis; details: Huh-7, 48 h
[5] = tested on: Hepatitis C virus; assay: Antiviral activity against HCV genotype 1a pseudoparticle infected in human Huh7.5.1 cells assessed as inhibition of virus entry at 10 uM after 4 hrs by luciferase reporter gene assay; type: functional, Hepacivirus hominis; details: subtype 1a, Huh-7, 4 h
[6] = tested on: Hepatitis C virus; assay: Antiviral activity against HCV genotype 1b pseudoparticle infected in human Huh7.5.1 cells assessed as inhibition of virus entry at 10 uM after 4 hrs by luciferase reporter gene assay; type: functional, Hepacivirus hominis; details: Huh-7, 4 h
[7] = tested on: Murine leukemia virus; assay: Antiviral activity against Murine leukemia virus pseudoparticle infected in human Huh7.5.1 cells at 10 uM after 4 hrs by luciferase reporter gene assay; type: functional; details: Huh-7, 4 h
[8] = tested on: Vesicular stomatitis virus; assay: Antiviral activity against Vesicular stomatitis virus G pseudoparticle infected in human Huh7.5.1 cells at 10 uM after 4 hrs by luciferase reporter gene assay; type: functional; details: Huh-7, 4 h
[9] = tested on: Hepatitis C virus; assay: Antiviral activity against HCV genotype 2a assessed as inhibition of RNA replication at 10 uM by cell-based replicon assay; type: functional, Hepacivirus hominis
Method in brief: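 GT 2a subgenomic replicon cells were plated at 10^4/well and incubated overnight. They were then treated with compound (10 μM, or 3.2 or 1 μM for some compounds) for 48 h. Luciferase activity was read and expressed as % of DMSO.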

[10] = Solubility of compound in phosphate buffer at pH 7.4
[11] = AUClast in CD-1 mouse liver at 50 mg/kg, ip after 24 hrs by UPLC-MS/MS analysis; type: ADME, organism-based; design: dose 50 mg/kg, time < 24 hr, route intraperitoneal
[12] = AUCinfinity in CD-1 mouse plasma at 50 mg/kg, ip after 24 hrs by UPLC-MS/MS analysis; type: ADME, organism-based; design: dose 50 mg/kg, route intraperitoneal, time infinity
[13] = Cmax in CD-1 mouse liver at 50 mg/kg, ip after 24 hrs by UPLC-MS/MS analysis; type: ADME, organism-based; design: dose 50 mg/kg, route intraperitoneal
[14] = tested on: Hepatocyte; details: human, hepatocytes
[15] = target: histamine H1 receptor (Homo sapiens, UniProt P35367); assay: in vitro; details: PathHunter cells
[16] = tested on: Human alphaherpesvirus 1; assay: microbe, parasite or virus in culture
[17] = tested on: Human betaherpesvirus 5; assay: microbe, parasite or virus in culture
[18] = tested on: Vaccinia virus; assay: microbe, parasite or virus in culture; details: Orthopoxvirus vaccinia
[19] = tested on: Dengue virus; assay: microbe, parasite or virus in culture
[20] = tested on: Influenza A virus; assay: microbe, parasite or virus in culture; details: H1N1
[21] = tested on: Respiratory syncytial virus; assay: microbe, parasite or virus in culture; details: human respiratory syncytial virus
[22] = tested on: SARS-CoV; assay: microbe, parasite or virus in culture; details: Severe acute respiratory syndrome-related coronavirus
[23] = tested on: Poliovirus 3; assay: microbe, parasite or virus in culture; details: Enterovirus C
[24] = tested on: Rift Valley fever virus; assay: microbe, parasite or virus in culture
[25] = tested on: Tacaribe virus; assay: microbe, parasite or virus in culture; details: Mammarenavirus tacaribeense
[26] = tested on: Venezuelan equine encephalitis virus; assay: microbe, parasite or virus in culture
[27] = tested on: Hepatitis B virus; assay: microbe, parasite or virus in culture
[28] = tested on: Hepatitis C virus; assay: microbe, parasite or virus in culture
[29] = tested on: Hepatitis C virus; assay: Antiviral activity against HCV genotype 2a assessed as inhibition of RNA replication at 3.2 uM by cell-based replicon assay; type: functional, Hepacivirus hominis
Method in brief: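 GT 2a subgenomic HCV replicon cells were seeded at 10^4 cells/well and incubated overnight. They were then exposed to compound for 48 h, and replication was read by luciferase activity. Results are given as % of DMSO control.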

[30] = tested on: Hepatitis C virus; assay: Antiviral activity against single rounded infectious HCV infected in human Huh7.5.1 cells assessed as viral level at 3.2 uM after 48 hrs by luciferase reporter gene assay; type: functional, Hepacivirus hominis; details: Huh-7, 48 h
Method in brief: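 Huh7.5.1 cells (10^4 cells/well, overnight) were infected with single-round infectious HCV (HCVsc) in the presence of compound. Viral level was measured by luciferase after 48 h and expressed as % of DMSO control. The assay reports inhibition of early stages before assembly.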

[31] = tested on: Hepatitis C virus; assay: Antiviral activity against HCV genotype 1b pseudoparticle infected in human Huh7.5.1 cells assessed as inhibition of virus entry at 3.2 uM after 4 hrs by luciferase reporter gene assay; type: functional, Hepacivirus hominis; details: Huh-7, 4 h
Method in brief: (§1)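 Huh7.5.1 cells seeded at 10^4 cells/well, cultured overnight, then infected for 4 h with pseudoparticles (HCVpp GT 1a or 1b, MLVpp, VSV-Gpp) while compound was present. Cells were washed and cultured 48 h, then a luciferase read-out was taken. Values are expressed as % of DMSO control. Cyclosporin A 10 μM and bafilomycin A1 10 nM were run in parallel.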

[32] = tested on: Hepatitis C virus; assay: Antiviral activity against HCV genotype 1a pseudoparticle infected in human Huh7.5.1 cells assessed as inhibition of virus entry at 3.2 uM after 4 hrs by luciferase reporter gene assay; type: functional, Hepacivirus hominis; details: subtype 1a, Huh-7, 4 h
Method in brief: as §1

[33] = tested on: Murine leukemia virus; assay: Antiviral activity against Murine leukemia virus pseudoparticle infected in human Huh7.5.1 cells at 3.2 uM after 4 hrs by luciferase reporter gene assay; type: functional; details: Huh-7, 4 h
Method in brief: as §1

[34] = tested on: Vesicular stomatitis virus; assay: Antiviral activity against Vesicular stomatitis virus G pseudoparticle infected in human Huh7.5.1 cells at 3.2 uM after 4 hrs by luciferase reporter gene assay; type: functional; details: Huh-7, 4 h
Method in brief: as §1

[35] = Selectivity index, ratio of CC50 for human Huh7.5.1 cells infected with HCV JFH-1 virus to EC50 for HCV JFH-1 virus
[36] = (§2) Half life of compound in CD-1 mouse liver at 10 mg/kg, ip by UPLC-MS/MS analysis; type: ADME, organism-based; details: CD-1, mouse, liver
Method in brief: (§3)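 Male CD-1 mice (~35 g) got a single i.p. dose of 10 mg/kg, prepared fresh at 2 mg/mL in 10% PEG300 / 90% of 30% HP-β-CD in water. Drug was measured by UPLC-MS/MS. Parameters came from noncompartmental analysis, with AUC by the linear trapezoidal method and liver/plasma ratios taken.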

[37] = Cmax in CD-1 mouse liver at 10 mg/kg, ip after 24 hrs by UPLC-MS/MS analysis; type: ADME, organism-based; design: dose 10 mg/kg, route intraperitoneal
Method in brief: as §3

[38] = tested on: Liver microsome; assay: Metabolic stability in rat liver microsomes assessed as half life by LC-MS/MS analysis in presence of NADPH
[39] = tested on: Liver microsome; assay: Metabolic stability in human liver microsomes assessed as half life by LC-MS/MS analysis in presence of NADPH
[40] = Metabolic stability in mouse liver microsomes assessed as half life by LC-MS/MS analysis in presence of NADPH
[41] = tested on: Mus musculus; assay: Hepatotoxicity in CD-1 mouse serum assessed as ALT level at 10 mg/kg, ip by UPLC-MS/MS analysis; type: toxicity, organism-based; details: in vivo
Method in brief: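 ALT was measured in serum from the mouse PK study: male CD-1 mice, single 10 mg/kg i.p. dose in 10% PEG300 / 90% of 30% HP-β-CD, samples from 0.083 to 24 h. A vehicle-only dosing group served as control. Individual mice were plotted, with mean ± SEM.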

[42] = tested on: Liver; assay: as §2; type: ADME, organism-based; details: mouse, in vivo
Method in brief: as §3

[43] = in vitro; details: human, Huh7.5.1 cells and HepG2 cells

Chain of histamine H1 receptor (P35367 whole entry): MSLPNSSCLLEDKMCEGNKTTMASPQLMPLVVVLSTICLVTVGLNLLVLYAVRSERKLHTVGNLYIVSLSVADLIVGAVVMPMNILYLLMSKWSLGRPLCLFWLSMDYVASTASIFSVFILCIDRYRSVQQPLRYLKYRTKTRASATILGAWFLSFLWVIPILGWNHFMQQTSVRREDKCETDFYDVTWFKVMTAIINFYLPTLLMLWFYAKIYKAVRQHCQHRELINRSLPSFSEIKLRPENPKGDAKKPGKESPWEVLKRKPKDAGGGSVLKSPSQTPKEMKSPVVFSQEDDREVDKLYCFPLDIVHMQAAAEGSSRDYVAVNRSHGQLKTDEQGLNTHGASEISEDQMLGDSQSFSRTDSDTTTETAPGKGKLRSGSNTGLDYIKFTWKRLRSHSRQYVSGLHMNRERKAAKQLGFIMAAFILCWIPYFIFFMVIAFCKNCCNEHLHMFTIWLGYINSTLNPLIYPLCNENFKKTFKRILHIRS

## CN1CCN([C@@H](c2ccccc2)c2ccc(Cl)cc2)CC1
[1]
  EC50: 0.24 µM
[2]
  CC50: 33.4 µM
[3]
  CC50: 32.3 µM
[4]
  inhibition at 10 µM: 2.1%
[5]
  inhibition at 10 µM: 107%
[6]
  inhibition at 10 µM: 116%
[7]
  inhibition at 10 µM: 103%
[8]
  inhibition at 10 µM: 120%
[9]
  inhibition at 10 µM: 101%
[10]
  solubility kinetic: 29.3 µg/mL (≈ 97.4 µM)
[11]
  AUC(0-t) at 24 h: 1310 µM·h
[12]
  AUC(0-inf): 48.9 µM·h
[13]
  Cmax: 436 µM
[14]
  CC50: > 31.6 µM
[15]
  inhibition at 2 h, 0.01 µM: 49.5%

## CCN1CCN([C@@H](c2ccccc2)c2ccc(Cl)cc2)CC1
[2]
  CC50: 40 µM
[3]
  CC50: 68.9 µM
[4]
  inhibition at 10 µM: 2%
[10]
  solubility kinetic: 12.3 µg/mL (≈ 39.1 µM)
[15]
  inhibition at 2 h, 0.01 µM: 60.7%
[16]
  EC50: ≥ 1 µM
[17]
  EC50: ≥ 1 µM
[18]
  EC50: ≥ 1 µM
[19]
  EC50: ≥ 1 µM
[20]
  EC50: ≥ 1 µM
[21]
  EC50: ≥ 1 µM
[22]
  EC50: ≥ 1 µM
[23]
  EC50: ≥ 1 µM
[24]
  EC50: ≥ 1 µM
[25]
  EC50: ≥ 1 µM
[26]
  EC50: ≥ 1 µM
[27]
  EC50: ≥ 1 µM
[28]
  EC50: ≥ 1 µM

## Clc1ccc([C@H](c2ccccc2)N2CCNCC2)cc1
[29]
  inhibition at 3.2 µM: 61.6%
[30]
  inhibition at 3.2 µM: 28.1%
[31]
  inhibition at 3.2 µM: 66.3%
[32]
  inhibition at 3.2 µM: 98.8%
[33]
  inhibition at 3.2 µM: 57.5%
[34]
  inhibition at 3.2 µM: 51.9%
[1]
  EC50: 0.032 µM
[2]
  CC50: 9.31 µM
[35]
  selectivity ratio: 333
[10]
  solubility kinetic: 30.3 µg/mL (≈ 106 µM)
[36]
  half-life: 4.7 h
[37]
  Cmax: 216 µM
[14]
  CC50: 9.01 µM
[15]
  inhibition at 2 h, 0.01 µM: 88.1%

## CN1CCN(C(c2ccc(Cl)cc2)c2ccc(Cl)cc2)CC1
[38]
  t1/2: 0.433 h
[4]
  inhibition at 10 µM: 12.4%
[5]
  inhibition at 10 µM: 76.2%
[6]
  inhibition at 10 µM: 91.9%
[7]
  inhibition at 10 µM: 116%
[8]
  inhibition at 10 µM: 119%
[9]
  inhibition at 10 µM: 112%
[39]
  t1/2: > 2 h
[40]
  t1/2: 1.52 h
[10]
  solubility kinetic: > 49 µg/mL
[41]
  Activity: 80 U/L
[42]
  t1/2: 8.5 h
[15]
  inhibition at 2 h, 0.01 µM: 18.5%

## NCCOCCN1CCN(C(c2ccccc2)c2ccc(Cl)cc2)CC1 (racemic)
[29]
  inhibition at 3.2 µM: 149%
[30]
  inhibition at 3.2 µM: 6.9%
[31]
  inhibition at 3.2 µM: 37.2%
[32]
  inhibition at 3.2 µM: 19.4%
[33]
  inhibition at 3.2 µM: 107%
[34]
  inhibition at 3.2 µM: 93.1%
[1]
  EC50: 0.0072 µM
[2]
  CC50: 8.18 µM
[38]
  t1/2: 0.203 h
[3]
  CC50: 6.17 µM
[4]
  inhibition at 10 µM: 6.9%
[39]
  t1/2: 0.438 h
[40]
  t1/2: 0.417 h
[10]
  solubility kinetic: 44.3 µg/mL (≈ 118 µM)
[14]
  CC50: 8.98 µM
[43]
  selectivity ratio: < 1.8
[15]
  inhibition at 2 h, 0.01 µM: 21.5%
